Results taken from BindingDB's records for doi:10.1021/jm9009229 (University of California, 2010).

Biological target: Cruzipain (Trypanosoma cruzi, UniProt P25779)
Assay: Inhibition of Trypanosoma cruzi cruzain preincubated for 5 mins before substrate addition in presence of 0.01% Triton X-100
How it was run: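 Cruzain IC50s were measured from dose-response curves with Triton X-100 in the assay buffer at either 0.01% or 0.001%. At 0.001% Triton, some runs included pre-incubation with BSA.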

Chain of Cruzipain (P25779 whole entry): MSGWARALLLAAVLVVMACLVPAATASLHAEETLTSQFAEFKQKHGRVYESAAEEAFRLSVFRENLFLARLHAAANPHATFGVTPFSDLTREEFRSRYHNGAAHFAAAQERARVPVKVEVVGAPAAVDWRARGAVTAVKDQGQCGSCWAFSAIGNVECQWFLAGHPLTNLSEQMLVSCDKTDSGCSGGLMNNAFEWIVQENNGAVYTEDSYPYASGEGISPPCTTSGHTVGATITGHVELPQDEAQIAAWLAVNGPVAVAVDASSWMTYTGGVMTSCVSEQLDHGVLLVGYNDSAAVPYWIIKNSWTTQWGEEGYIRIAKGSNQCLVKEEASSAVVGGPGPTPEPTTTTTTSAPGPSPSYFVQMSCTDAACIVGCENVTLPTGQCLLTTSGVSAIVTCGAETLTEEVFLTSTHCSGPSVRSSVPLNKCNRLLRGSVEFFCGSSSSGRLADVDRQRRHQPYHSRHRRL

| Compound | IC50 [µM] |
| --- | --- |
| Nc1ccccc1-c1nnc(C(=O)Nc2cc(-c3ccccc3)n[nH]2)o1 [5-(2-Amino-phenyl)-[1,3,4]oxadiazole-2-carboxylic acid(5-phenyl-2H-pyrazol-3-yl)-amide] | > 100 |
| CC(C)(C)c1cc(NC(=O)c2nnc(-c3ccccc3N)o2)[nH]n1 [5-(2-Amino-phenyl)-[1,3,4]oxadiazole-2-carboxylic acid(5-tert-butyl-2H-pyrazol-3-yl)-amide] | > 50 |
| Cc1cc(NC(=O)c2nnc(-c3ccccc3N)o2)[nH]n1 [5-(2-Amino-phenyl)-[1,3,4]oxadiazole-2-carboxylic acid(5-methyl-2H-pyrazol-3-yl)-amide] | > 100 |
| Nc1ccccc1-c1nnc(C(=O)Nc2cccc(N3CCCC3)c2)o1 [5-(2-Amino-phenyl)-[1,3,4]oxadiazole-2-carboxylic acid(3-pyrrolidin-1-yl-phenyl)-amide] | > 100 |
| Cc1ccc(-c2cc(NC(=O)c3nnc(-c4ccccc4N)o3)[nH]n2)cc1 [5-(2-Amino-phenyl)-[1,3,4]oxadiazole-2-carboxylic acid(5-p-tolyl-2H-pyrazol-3-yl)-amide] | > 100 |

Now from value to molecule:

| IC50 [µM] | Compound |
| --- | --- |
| > 100 | Nc1ccccc1-c1nnc(C(=O)Nc2ccc3oc4c(c3c2)CCCC4)o1 [5-(2-Amino-phenyl)-[1,3,4]oxadiazole-2-carboxylic acid(6,7,8,9-tetrahydrodibenzofuran-2-yl)-amide] |
| > 100 | COc1ccc(-c2cc(NC(=O)c3nnc(-c4ccccc4N)o3)[nH]n2)cc1 [5-(2-Amino-phenyl)-[1,3,4]oxadiazole-2-carboxylic acid[5-(4-methoxy-phenyl)-1Hpyrazol-3-yl]-amide] |
